# ChEMBL document CHEMBL3286116, “Synthesis, biological evaluation and structure-activity correlation study of a series of imidazol-based compounds as Candida albicans inhibitors” (Eur J Med Chem, 2014)
# Experiments:
# Format in all cases: functional
# Candida parapsilosis [1] = test: Antifungal activity against Candida parapsilosis DSM 11224 after 48 hrs by CLSI broth microdilution method; details: Lodderomyces parapsilosis, DSM 11224, 48 h
# How it was run: (§1)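 Yeast CLSI broth microdilution (M27-A3). Compounds dissolved in DMSO at 100× the top test concentration, then diluted as serial two-fold dilutions in RPMI 1640 to final 0.125–64. Inoculum was 1.0–1.5 × 10^3 cells mL−1, incubated at 35 °C and read for growth at 48 h. MIC is the lowest concentration giving ≥50% growth inhibition versus growth control. Reported as the median of five replicates and as the geometric mean.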
# [2] = system: Trichophyton mentagrophytes; test: Antifungal activity against Trichophyton mentagrophytes DSM 4870 after 72 hrs by CLSI broth microdilution method; details: DSM 4870, 72 h
# How it was run: (§2)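 Dermatophytes tested by CLSI broth microdilution for filamentous fungi (M38-A2). Serial two-fold dilutions of DMSO-dissolved compound in RPMI 1640, final 0.125–64. Inoculum was 0.4–5 × 10^4 CFU mL−1, incubated at 35 °C and read at 72 h. MIC80 is the lowest concentration giving ≥80% growth inhibition versus growth control. Median of five replicates, plus geometric mean.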
# Pichia kudriavzevii [3] = test: Antifungal activity against Candida krusei PMC 0613 after 48 hrs by CLSI broth microdilution method; details: PMC 0613, 48 h; how it was run: as §1
# Nannizzia gypsea [4] = test: Antifungal activity against Microsporum gypseum DSM 3824 after 72 hrs by CLSI broth microdilution method; details: DSM 3824, 72 h; how it was run: as §2
# [5] = system: Trichophyton mentagrophytes; test: Antifungal activity against Trichophyton mentagrophytes PMC 6509 after 72 hrs by CLSI broth microdilution method; details: PMC 6509, 72 h; how it was run: as §2
# Cryptococcus neoformans [6] = test: Antifungal activity against Cryptococcus neoformans PMC 2123 after 72 hrs by CLSI broth microdilution method; details: PMC 2123, 72 h
# How it was run: (§3)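 Cryptococcus neoformans tested by CLSI broth microdilution in RPMI 1640, with serial two-fold dilutions from DMSO stocks at 100× the top concentration, final 0.125–64. Inoculum was 1.0–1.5 × 10^3 cells mL−1 at 35 °C, with growth read at 72 h. MIC is the lowest concentration with ≥50% growth inhibition versus control. Median of five replicates, plus geometric mean.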
# Cryptococcus neoformans [7] = test: Antifungal activity against Cryptococcus neoformans PMC 2111 after 72 hrs by CLSI broth microdilution method; details: PMC 2111, 72 h; how it was run: as §3
# Candida parapsilosis [8] = test: Antifungal activity against Candida parapsilosis ATCC 22019 after 48 hrs by CLSI broth microdilution method; details: Lodderomyces parapsilosis, ATCC 22019, 48 h; how it was run: as §1
# Cryptococcus neoformans [9] = test: Antifungal activity against Cryptococcus neoformans DSM 11959 after 72 hrs by CLSI broth microdilution method; details: DSM 11959, 72 h; how it was run: as §3
# Cryptococcus neoformans [10] = test: Antifungal activity against Cryptococcus neoformans PMC 2115 after 72 hrs by CLSI broth microdilution method; details: PMC 2115, 72 h; how it was run: as §3
# Nannizzia gypsea [11] = test: Antifungal activity against Microsporum gypseum PMC 7331 after 72 hrs by CLSI broth microdilution method; details: PMC 7331, 72 h; how it was run: as §2
# Candida albicans [12] = test: Antifungal activity against Candida albicans ATCC 90028 after 48 hrs by CLSI broth microdilution method; details: ATCC 90028, 48 h; how it was run: as §1
# Candida albicans [13] = test: Antifungal activity against Candida albicans ATCC 76615 after 48 hrs by CLSI broth microdilution method; details: ATCC 76615, 48 h; how it was run: as §1
# Candida tropicalis [14] = test: Antifungal activity against Candida tropicalis PMC 0910 after 48 hrs by CLSI broth microdilution method; details: PMC 0910, 48 h; how it was run: as §1
# [15] = system: Trichophyton mentagrophytes; test: Antifungal activity against Trichophyton mentagrophytes PMC 6531 after 72 hrs by CLSI broth microdilution method; details: PMC 6531, 72 h; how it was run: as §2
# [16] = system: Trichophyton mentagrophytes; test: Antifungal activity against Trichophyton mentagrophytes PMC 6552 after 72 hrs by CLSI broth microdilution method; details: PMC 6552, 72 h; how it was run: as §2
# Cryptococcus neoformans [17] = test: Antifungal activity against Cryptococcus neoformans PMC 2103 after 72 hrs by CLSI broth microdilution method; details: PMC 2103, 72 h; how it was run: as §3
# Cryptococcus neoformans [18] = test: Antifungal activity against Cryptococcus neoformans PMC 2102 after 72 hrs by CLSI broth microdilution method; details: PMC 2102, 72 h; how it was run: as §3
# Candida albicans [19] = test: Antifungal activity against Candida albicans ATCC 3153 after 48 hrs by CLSI broth microdilution method; details: ATCC 3153, 48 h; how it was run: as §1
# Nakaseomyces glabratus [20] = test: Antifungal activity against Candida glabrata PMC 0807 after 48 hrs by CLSI broth microdilution method; details: PMC 0807, 48 h; how it was run: as §1
# Pichia kudriavzevii [21] = test: Antifungal activity against Candida krusei DSM 6128 after 48 hrs by CLSI broth microdilution method; details: DSM 6128, 48 h; how it was run: as §1
# [22] = system: Trichophyton mentagrophytes; test: Antifungal activity against Trichophyton mentagrophytes PMC 6515 after 72 hrs by CLSI broth microdilution method; details: PMC 6515, 72 h; how it was run: as §2
# Candida albicans [23] = test: Antifungal activity against Candida albicans ATCC 10261 after 48 hrs by CLSI broth microdilution method; details: ATCC 10261, 48 h; how it was run: as §1
# Candida tropicalis [24] = test: Antifungal activity against Candida tropicalis DSM 11953 after 48 hrs by CLSI broth microdilution method; details: DSM 11953, 48 h; how it was run: as §1
# Candida albicans [25] = test: Antifungal activity against Candida albicans ATCC 10231 after 48 hrs by CLSI broth microdilution method; details: ATCC 10231, 48 h; how it was run: as §1
# Candida albicans [26] = test: Antifungal activity against Candida albicans PMC 1011 after 48 hrs by CLSI broth microdilution method; details: PMC 1011, 48 h; how it was run: as §1
# Nannizzia gypsea [27] = test: Antifungal activity against Microsporum gypseum PMC 7303 after 72 hrs by CLSI broth microdilution method; details: PMC 7303, 72 h; how it was run: as §2
# [28] = system: Trichophyton mentagrophytes; test: Antifungal activity against Trichophyton mentagrophytes PMC 6503 after 72 hrs by CLSI broth microdilution method; details: PMC 6503, 72 h; how it was run: as §2
# Cryptococcus neoformans [29] = test: Antifungal activity against Cryptococcus neoformans PMC 2136 after 72 hrs by CLSI broth microdilution method; details: PMC 2136, 72 h; how it was run: as §3
# Candida albicans [30] = test: Antifungal activity against Candida albicans ATCC 20891 after 48 hrs by CLSI broth microdilution method; details: ATCC 20891, 48 h; how it was run: as §1
# Candida albicans [31] = test: Antifungal activity against Candida albicans ATCC 24433 after 48 hrs by CLSI broth microdilution method; details: ATCC 24433, 48 h; how it was run: as §1
# Nakaseomyces glabratus [32] = test: Antifungal activity against Candida glabrata PMC 0805 after 48 hrs by CLSI broth microdilution method; details: PMC 0805, 48 h; how it was run: as §1
# Cryptococcus neoformans [33] = test: Antifungal activity against Cryptococcus neoformans PMC 2107 after 72 hrs by CLSI broth microdilution method; details: PMC 2107, 72 h; how it was run: as §3
structure (smiles),measurement,setting,value
O=C(Nc1ccc(N2CCN(C(=O)c3ccco3)CC2)cc1)OC(Cn1ccnc1)c1ccc(F)cc1 (stereo not drawn),MIC50,Candida parapsilosis [1],128 µg/mL
same,MIC80,[2],128 µg/mL
same,MIC50,Pichia kudriavzevii [3],128 µg/mL
same,MIC80,Nannizzia gypsea [4],128 µg/mL
same,MIC80,[5],128 µg/mL
same,MIC50,Cryptococcus neoformans [6],64 µg/mL
same,MIC50,Cryptococcus neoformans [7],16 µg/mL
same,MIC50,Candida parapsilosis [8],128 µg/mL
same,MIC50,Cryptococcus neoformans [9],16 µg/mL
same,MIC50,Cryptococcus neoformans [10],64 µg/mL
same,MIC80,Nannizzia gypsea [11],128 µg/mL
same,MIC50,Candida albicans [12],128 µg/mL
same,MIC50,Candida albicans [13],128 µg/mL
same,MIC50,Candida tropicalis [14],128 µg/mL
same,MIC80,[15],128 µg/mL
same,MIC80,[16],128 µg/mL
same,MIC50,Cryptococcus neoformans [17],1 µg/mL
same,MIC50,Cryptococcus neoformans [18],32 µg/mL
same,MIC50,Candida albicans [19],128 µg/mL
same,MIC50,Nakaseomyces glabratus [20],128 µg/mL
same,MIC50,Pichia kudriavzevii [21],128 µg/mL
same,MIC80,[22],128 µg/mL
same,MIC50,Candida albicans [23],32 µg/mL
same,MIC50,Candida tropicalis [24],128 µg/mL
same,MIC50,Candida albicans [25],128 µg/mL
same,MIC50,Candida albicans [26],128 µg/mL
same,MIC80,Nannizzia gypsea [27],64 µg/mL
same,MIC80,[28],128 µg/mL
same,MIC50,Cryptococcus neoformans [29],16 µg/mL
same,MIC50,Candida albicans [30],128 µg/mL
same,MIC50,Candida albicans [31],128 µg/mL
same,MIC50,Nakaseomyces glabratus [32],128 µg/mL
same,MIC50,Cryptococcus neoformans [33],16 µg/mL
